The subject of one data set is pancreatic cancer. To be noted: metastatic pancreatic cancer patients; cited from earlier work.
Another data set relates to BxPC-3 cells. The data set is described as follows: MTT cytotoxicity assay, BxPC-3. To be noted: Homo sapiens, BXPC-3, 72 h, read-out: IC50 (μM) BxPC-3, MTT assay, 72 h treatment; mean ± SD from three independent experiments. Type of data set: cell-based.
Another data set concerns MIA PaCa-2 cells. The data set can be described thus: MTT cytotoxicity assay, MIA PaCa-2. Type of data set: cell-based, human. To be noted: for IC50: Homo sapiens, MIA PaCa-2, 72 h, read-out: IC50 (μM) MIA PaCa-2, MTT assay, 72 h treatment, mean ± SD from three independent experiments; for effect of NAC on proliferation inhibitory effect: NAC 5 mM, MTT assay, 72 h. In general terms: Tetrazolium dyes change colour on reduction, which living cells bring about.

Data set [1] concerns ROS accumulation in MIA PaCa-2 cells. The data set can be described thus: ROS detection assay. Type of data set: cell-based, human. The note with it: for ROS accumulation / ROS induction after NAC pretreatment: MIA PaCa-2; for ROS accumulation: compounds at 10, 3.3 or 1.1 μM; for ROS induction after NAC pretreatment: NAC 5 mM for 30 min; for ROS induction and cytotoxicity compared with QD325: triphenylphosphonium derivatives. In outline: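 MIA PaCa-2 cells were trypsinised (0.05% trypsin-EDTA), loaded with 20 μM H2DCFDA for 30 min at 37 °C, washed, then seeded at 20,000 cells/well. After 30 min they were given test compound, with DMSO for basal signal and unstained cells plus 10 μM compound for autofluorescence. For NAC runs, cells were pretreated with 5 mM NAC for 30 min, with H2O2 as a control. Fluorescence was read at 493/523 nm over time, in duplicates; three independent experiments.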

A short description of data set [2]: tolerability in MIA PaCa-2 engrafted NOD/SCID mice. The format is in vivo.
Data set [3] has as its system MIA PaCa-2 xenograft. The data set can be described thus: MIA PaCa-2 xenograft tumor growth in NOD/SCID mice. The format is in vivo.
Data set [4] relates to nascent RNA synthesis in MIA PaCa-2 cells. The data set can be described thus: Bru-seq analysis for nascent RNA synthesis. The note with it: for apoptosis signaling by IPA analysis: 4 h, QD232 3 times IC50, QD325 5 times IC50; for nascent mitochondrial RNA synthesis: MIA PaCa-2, 4-hour treatment, QD232 at 6.9 μM, QD325 at 5.0 μM; for synthesis of NQO1 and HMOX1 RNAs / transcription of DDIT3 and HSPA5: MIA PaCa-2, 4 h; for synthesis of NQO1 and HMOX1 RNAs: QD232 at 1, 2 or 3 times IC50, QD325 at 1, 2 or 5 times IC50; for transcription of DDIT3 and HSPA5: dose-dependent. The format is cell-based, human.

Data set [5] relates to MIA PaCa-2 xenograft. The note with it: 20 mg/kg, 31-day study, similar MIA PaCa-2 xenograft model; cited from earlier work.

In general, IC50 refers to the concentration needed to halve the response being measured.

“Also recorded” adds a separate entry of the source. A value given as a limit tells only on which side of the number the result lay.

Consider FOLFIRINOX, for which the median overall survival with pancreatic cancer is given as 11.1 months.
Take `Nc1ccc(C(=O)NCCC[P+](c2ccccc2)(c2ccccc2)c2ccccc2)cc1` [QD339, (3-(4-Aminobenzamido)propyl)triphenylphosphonium bromide]: the IC50 in the data set on BxPC-3 cells and in the data set with MIA PaCa-2 cells was above 30 µM each time.
Take `O=C1C(Nc2ccc(-c3ccccc3)cc2)=CC(=O)c2ncncc21` [QD325, 6-([1,1’-Biphenyl]-4-ylamino)quinazoline-5,8-dione]: in data set [1], the ROS accumulation entry is “time-and dose-dependent accumulation of ROS; also recorded: stronger and more rapid ROS accumulation”; the “ROS induction after NAC pretreatment” value is recorded as “inhibited”. The “histopathology of H&E stained organ sections” value in data set [2] (5 mg/kg five times a week until day 44) is “did not reveal any major histopathological changes”. For the same compound, the “systemic toxicity at higher doses” value in data set [2] (dose increased from 5 to 20 mg/kg, day 44 to day 67, two mice per group) is “without any overt systemic toxicity”. For the same compound, the “symptoms of gross toxicity (weakness, weight loss, lethargy)” value in data set [2] (study 1, 5 mg/kg five times a week until day 44) is recorded as “No symptoms of gross toxicity”. The “Ki67 staining (proliferation marker) in tumor tissues” value in the data set on MIA PaCa-2 xenograft [3] (QD325 5 mg/kg five times a week until day 44, immunohistochemistry) is listed as “decreased”. Moreover, the “inhibition of tumor growth, experiment of Figure 6E” value in the data set on MIA PaCa-2 xenograft [3] (QD325 5 mg/kg five times a week, 48 days) came out at 83%. The “inhibition of tumor growth, experiment of Figure 5A” value with MIA PaCa-2 xenograft [3] (QD325 5 mg/kg five times a week, day 44) was 76%. Moreover, in the data set with MIA PaCa-2 xenograft [3] (QD325-treated vs vehicle-treated tumors), the “NQO1, HO-1, CHOP and GRP78 protein levels in tumor lysates” value is “significantly upregulated”. In addition, the “effect of NAC on proliferation inhibitory effect” value in the data set with MIA PaCa-2 cells was “attenuated”. Moreover, in data set [4], the “apoptosis signaling by IPA analysis” value is “significant activation of apoptosis signaling”; the “nascent mitochondrial RNA synthesis” value is on record as “inhibited”; the “synthesis of NQO1 and HMOX1 RNAs” value was “upregulated in a dose-dependent manner”; the “transcription of DDIT3 and HSPA5” value is listed as “significantly increased”.
Regarding `Nc1cccc(C(=O)NCCC[P+](c2ccccc2)(c2ccccc2)c2ccccc2)c1` [QD358, (3-(3-Aminobenzamido)propyl)triphenylphosphonium bromide], the half-inhibitory concentration (IC50) with BxPC-3 cells and with MIA PaCa-2 cells was above 30 µM throughout.
As for `Nc1ccn([C@@H]2O[C@H](CO)[C@@H](O)C2(F)F)c(=O)n1` [Gemcitabine], the median overall survival in the data set with pancreatic cancer was 6.8 months.
For `COc1cc(NC2=CC(=O)c3ncncc3C2=O)cc(OC)c1OC` [QD326, 6-((3,4,5-Trimethoxyphenyl)amino)quinazoline-5,8-dione], in data set [1], the ROS accumulation entry was “time-and dose-dependent accumulation of ROS; also recorded: stronger and more rapid ROS accumulation”; the “ROS induction after NAC pretreatment” value is reported as “inhibited”. Besides, in the data set on MIA PaCa-2 cells, the “effect of NAC on proliferation inhibitory effect” value is recorded as “attenuated”.
As for `O=C(NCCC[P+](c1ccccc1)(c1ccccc1)c1ccccc1)c1cccc(NC2=CC(=O)c3ncncc3C2=O)c1.[Br-]` [QD359, (3-(3-((5,8-Dioxo-5,8-dihydroquinazolin-6-yl)amino)benzamido)propyl) triphenylphosphonium bromide], the “ROS induction and cytotoxicity compared with QD325” value in data set [1] is “did not show better ROS induction and cytotoxicity than QD325”.
On the same count and under the same terms, to `O=C(NCCC[P+](c1ccccc1)(c1ccccc1)c1ccccc1)c1ccc(NC2=CC(=O)c3ncncc3C2=O)cc1.[Br-]` [QD340, (3-(4-((5,8-Dioxo-5,8-dihydroquinazolin-6-yl)amino)benzamido)propyl) triphenylphosphonium bromide] belongs “did not show better ROS induction and cytotoxicity than QD325”.
For `CC(=O)c1cccc(NC2=CC(=O)c3ncncc3C2=O)c1` [QD232, reference compound], in data set [1], the ROS accumulation result is “time-and dose-dependent accumulation of ROS” and the “ROS induction after NAC pretreatment” value is “inhibited”. The “suppression of tumor growth” value with MIA PaCa-2 xenograft [5] is given as 65%. Besides, in the data set on MIA PaCa-2 cells, the “effect of NAC on proliferation inhibitory effect” value was “attenuated”. In addition, in data set [4], the “apoptosis signaling by IPA analysis” value was “significant activation of apoptosis signaling”; the “nascent mitochondrial RNA synthesis” value is on record as “inhibited”; the “synthesis of NQO1 and HMOX1 RNAs” value is “upregulated in a dose-dependent manner”; the “transcription of DDIT3 and HSPA5” value is “significantly increased”.

These data come from paper PMC6688507 (Journal of medicinal chemistry, 2018).
